# PHOSPHO1 inh: PubChem AID 1565; actives 1.1% (n = 290,000); recombinant PHOSPHO1, absorbance phosphatase assay; Phosphoethanolamine/phosphocholine phosphatase (Homo sapiens), Q8TCT1; inhibition, % at 13.3 µM; in the data active = inhibition above about 60%
# Target sequence (Q8TCT1 whole entry, looked up): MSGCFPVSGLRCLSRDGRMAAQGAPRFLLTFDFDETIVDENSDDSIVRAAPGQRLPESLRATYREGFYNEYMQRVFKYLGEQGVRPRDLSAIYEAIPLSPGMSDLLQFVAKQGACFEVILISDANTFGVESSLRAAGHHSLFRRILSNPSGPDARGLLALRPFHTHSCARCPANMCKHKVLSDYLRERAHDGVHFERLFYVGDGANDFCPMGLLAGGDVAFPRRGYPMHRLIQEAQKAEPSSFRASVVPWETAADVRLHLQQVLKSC
# ALR H2O2 inh: inhibitors of human ALR sulfhydryl oxidase, primary screen, biochemical, H2O2 detection, HRP-luminol luminescence, single point; actives 3.8% (n = 290,000); inhibition, % (test concentration not listed); purified ALR, DTT oxidation; FAD-linked sulfhydryl oxidase ALR (Homo sapiens), P55789;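 active = mean replicate inhibition above about 79%, with every replicate also reaching it, limit read from the data; inconclusive = only one of the two criteria met; inactive = mean below limit and not every replicate reaching it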
# Target sequence (P55789 whole entry, looked up): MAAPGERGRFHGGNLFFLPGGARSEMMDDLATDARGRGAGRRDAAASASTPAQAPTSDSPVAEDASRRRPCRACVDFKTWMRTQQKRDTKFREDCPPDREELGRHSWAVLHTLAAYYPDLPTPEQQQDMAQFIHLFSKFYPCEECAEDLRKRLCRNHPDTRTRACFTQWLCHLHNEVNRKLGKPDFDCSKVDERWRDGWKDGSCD
# HSF1 inh: HSF1 inhibitors in luciferase reporter cells, primary screen, cell-based, NIH3T3, luminescence | activity change, negative = inhibition, % at 7.5 µM (by protocol) | AID 2098, 2009 | NIH3T3-HGL HSE-luciferase, MG132-induced, luminescence 8 h; hits give low values | actives 0.77% (n = 300,000);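 active = more than half of replicate wells show activity change below -50%, luminescence cut by over half; inconclusive = some wells, but at most half, below -50%; inactive = no replicate well below -50%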;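 also: luciferase reports HSF-1 transcriptional activity via heat shock element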
# core dimer inh: inhibitors of HCV core protein dimerization, primary screen, biochemical, TR-FRET, high-throughput. actives 0.33% (n = 300,000). inhibition, % at 5 µM. TR-FRET GST/Flag-core106 dimerization, 1536-well. AID 1899, 2009;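 active = inhibition above the mean of all tested compounds plus 3 SD, set per screening campaign, cut at about 45% in these data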
#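 Assay system: Tagged HCV core106 pair (GST and Flag) | Buffer or medium: KF-containing HEPES buffer, pH 7.45, DTT, CHAPS, BSA | Also added: Eu donor and XL665 acceptor anti-tag antibodies | Dosing: One concentration, 5 µM, in 0.5% DMSO | Timing: 4 h at 22.5 °C | Technique: TR-FRET 671 and 617 nm emission | Repeats: Singlicate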
# AI-2 QS mod: Vibrio harveyi AI-2 quorum sensing modulators, primary screen, JMH597 strain, luminescence/OD600 ratio | actives 0.4% (n = 300,000) | activity change, % at 7.5 µM | AID 2094, 2009 | Vibrio harveyi JMH597 AI-2 luminescence/OD600 ratio, 9 h; hits give low values; strain lacks LuxN and CqsS sensors; 0 = neutral-control median; in the data active = activity change below about -75%, passing the limit was not always enough; inconclusive = no clear call, values can overlap the other calls;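 also: luminescence divided by OD600 gain over 9 h not by final OD600 alone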
# HSF-1 act: HSF-1 activators, primary screen, NIH3T3-HGL cells, MG132 stress, luminescence, single point. NIH3T3-HGL HSF-1 luciferase reporter, 8 h; 100% = twice DMSO control signal. activation, % at 9 µM. actives 1.7% (n = 300,000). AID 504408, 2011;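 active = mean replicate activation of at least 50% with a set share of replicates each reaching 50%; inconclusive = only one of those two conditions met; inactive = mean below 50% and too few replicates reaching it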
# Hits are given with their value; - = inactive; ? = inconclusive; . = no result given. An excerpt weighted towards active compounds, which were near 6.8% of everything screened.
SMILES,PHOSPHO1 inh,ALR H2O2 inh,HSF1 inh,core dimer inh,AI-2 QS mod,HSF-1 act
C/C(=N\Nc1cccc(Cl)c1)c1ccncc1,-,99.5,-,-,-,-
O=c1cc(O)nc(-c2ccc(Cl)cc2)s1,-,93,-,-,-,-
COc1c(Cl)cnn(-c2ccccc2)c1=O,-,-,-,-,-,-
COc1ccc2nc(Nc3ccccc3OC)sc2c1,-,99,-,-,-,73
CCn1c(C)nc2cc(C(=O)NNC(=S)Nc3ccc(Cl)cc3)ccc21,-,87,-,-,-,-
COc1cc(C2NC(=O)CS2)cc(OC)c1OC (stereo not given),-,.,-,-,-,-
Cc1ccc(C=Nc2ccccc2C(N)=O)s1,-,.,-,-,-,63.4
CC(Oc1ccccc1)c1ccnc2nc(N3CCOCC3)nn12 (stereo not given),60.0,-,-,-,-,-
CCCOc1ccc(C(=O)NNC(=S)NC(=O)c2cccs2)cc1,-,97,-55,-,?,-
COC(=O)C(CCSC)NS(=O)(=O)c1ccc(Cl)cc1 (stereo not given),-,-,-,-,-,-
COCCNC(=O)c1ccc(Cn2c(=S)[nH]c3cc4c(cc3c2=O)OCO4)cc1,97.6,-,-,-,-,-
COC(=O)/C=C1/S/C(=N/N=C/c2ccc(N(C)C)cc2)NC1=O,-,-,-,-,-,-
CCSc1nnc(NC(=O)c2cccc(S(=O)(=O)N(C)c3ccccc3)c2)s1,-,94,-,-,-,-
CCOC(=O)C1(C)NC(c2ccc(OC)cc2OC)C2C(=O)N(c3cccc(OC)c3)C(=O)C21 (stereo not given),-,-,-,-,-,-
COC(=O)c1c(N2C(=O)CC(Sc3ccccc3C(=O)O)C2=O)sc2c1CCCC2 (stereo not given),-,-,-,-,-,-
CCOC(=O)c1nn(-c2ccc(F)cc2)c(=O)cc1OCC(=O)Nc1ccc(F)c(F)c1,.,.,-,-,-,-
COc1cccc(NC(=O)Nc2c(C)n(C)n(-c3ccccc3)c2=O)c1,-,-,-,-,-,-
CCc1ccc(N2CC(C(=O)N/N=C/c3cc([N+](=O)[O-])ccc3O)CC2=O)cc1 (stereo not given),-,-,-55.1,-,-,-
O=C(/C=C/c1ccccc1)N1CCN(c2c(Cl)cccc2[N+](=O)[O-])CC1,-,-,-,-,-,-
Cc1ccc(NC(=S)NCCN2CCOCC2)cc1F,-,-,-,-,-,-
COc1ccc2nc(Nc3ccccc3)sc2c1,-,94,-,-,-,68
Oc1ccccc1/C=N/Nc1nc2ccccc2o1,-,.,-,-,-,-
N#Cc1ccccc1CSc1nc2ccc(NC(=O)c3ccccc3C(=O)O)cc2s1,-,99,-,47,-,-
N/C(=N\OC(=O)c1ccoc1)c1ccc(Br)cc1,-,-,-,-,-,69
Cc1oc(-c2ccccc2F)nc1CS(=O)CC(=O)NCc1cccs1 (stereo not given),-,100,-,-,-,-
SMILES,PHOSPHO1 inh,ALR H2O2 inh,HSF1 inh,core dimer inh,AI-2 QS mod,HSF-1 act
C=CCn1c(SCc2c(F)c(F)c(F)c(F)c2F)nc(O)cc1=O,-,99,-,-,-,-
CCOc1ccc(NS(=O)(=O)c2ccc(SC)cc2)cc1,-,-,-,-,-,-
Cc1ccc(S(=O)(=O)Nn2c(C)ccc2C)cc1,-,-,-,67,-,-
Cc1onc(-c2ccccc2)c1C(=O)NCC(=O)Nc1cc(Cl)ccc1Cl,.,-,.,.,.,.
CC1(c2ccc(Cl)cc2)NC(=O)N(CC(=O)N2CCN(S(=O)(=O)c3ccccc3)CC2)C1=O (stereo not given),.,-,-,-,-,-
Cc1cc(C)c(S(=O)(=O)c2ccccc2C(=O)O)c(C)c1,-,-,-,-,-,54
COc1ccc2sc(N(CCCN(C)C)C(=O)c3nc4ccccc4s3)nc2c1,-,-,-,-,-,-
COc1ccc(C(=O)CSc2nc(C)cc(=O)[nH]2)cc1C,-,-,-76.4,-,-,-
CCc1cc(=O)[nH]c(SCc2cccnc2)n1,-,98,-,-,-,-
Cc1ccc(NC(=O)CSc2ncnc3ccccc23)cc1S(=O)(=O)N1CCCCC1,-,-,-,-,-,-
O=C(CCc1ccccc1)N1CCN(c2ccccc2F)CC1,-,-,-,-,-,-
CCc1ccc(/C=C\C(=O)N2CCCC2)cc1,.,-,-,-,-,-
COc1ccc(N=C2NC(=O)/C(=C\C=C\c3ccco3)S2)cc1,-,.,-,.,-,124
COC(=O)C(C)Oc1ccc(-c2nccc(-c3cccs3)n2)cc1 (stereo not given),-,-,-,-,-,-
CCCS(=O)(=O)c1nc(S(=O)(=O)c2ccc(C)cc2)c(N2CCCC2)s1,-,-,-,-,-,-
O=c1[nH]ncc(N/N=C\c2cccs2)c1Cl,-,-,-,-,-,-
COc1cccc(CNc2nccs2)c1O,-,87.6,-,-,-,-
Cn1c(SCC(=O)Nc2ccccc2)nc(O)cc1=O,-,99,.,-,-,.
O=C(O)CC/C(=C\c1ccc(N2CCCC2)c([N+](=O)[O-])c1)c1nc2ccccc2s1,-,-,-,-,-,-
CC(C)CC(C)c1cc(N)nc2nc3ccccc3n12 (stereo not given),-,-,-,-,-,-
CCOc1cc2[nH]c(=S)n(Cc3ccc(C(=O)NCCCOC)cc3)c(=O)c2cc1OCC,-,.,-,-,-,-
CS(=O)(=O)N(CC(=O)Nc1ccc(S(=O)(=O)N2CCCC2)cc1)c1cccc(F)c1,-,-,-,-,-,-
O=c1oc2ccccc2nc1/C=C(\O)c1ccc(Br)cc1,-,-,-,-,-,-
CCOc1ccc(NC(=O)c2ccccc2O)cc1,-,-,-,-,-,102
CCOC(=O)C1CCN(C(=S)NC2CC3C=CC2C3)CC1 (stereo not given),-,.,-,-,-,-
CN(CCc1ccccc1)C(=O)c1cc(COc2cccc(C(F)(F)F)c2)on1,-,.,-,.,-,186
CN(C)c1ccc(C=Nc2cnn(C)c2C(N)=O)cc1,-,98.5,.,-,-,.
C=CCc1cccc(CNc2ccc(S(=O)(=O)Nc3nccnc3OC)cc2)c1O,-,-,-,-,-,-

# Assay outcomes: PubChem, several laboratories
